High-throughput results: PubChem BioAssay, several laboratories
Rows were chosen to be rich in hits. Some 2.7% of all compounds tested hit in one or more screens of this group.
TPT1 inh: C. albicans TPT1 enzyme inhibition; inhibition, % at 5 µM; recombinant caTPT1, FP RNA substrate dephosphorylation; hit rate 0.81% among 300,000; AID 1962;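 active means inhibition above the mean of all tested compounds plus 3 SD, set per screening campaign, cut at about 24% in these data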
HNF4A DNA FP: change in binding of human HNF4 alpha to DNA. P41235. HNF4a-FITC DNA binding, fluorescence polarization, 1 h. activity change, % at 10 µM. hit rate 0.3% among 360,000. AID 1224865; in the data active means activity change above about 30%, passing the limit was not always enough
Target sequence (P41235 whole entry, looked up): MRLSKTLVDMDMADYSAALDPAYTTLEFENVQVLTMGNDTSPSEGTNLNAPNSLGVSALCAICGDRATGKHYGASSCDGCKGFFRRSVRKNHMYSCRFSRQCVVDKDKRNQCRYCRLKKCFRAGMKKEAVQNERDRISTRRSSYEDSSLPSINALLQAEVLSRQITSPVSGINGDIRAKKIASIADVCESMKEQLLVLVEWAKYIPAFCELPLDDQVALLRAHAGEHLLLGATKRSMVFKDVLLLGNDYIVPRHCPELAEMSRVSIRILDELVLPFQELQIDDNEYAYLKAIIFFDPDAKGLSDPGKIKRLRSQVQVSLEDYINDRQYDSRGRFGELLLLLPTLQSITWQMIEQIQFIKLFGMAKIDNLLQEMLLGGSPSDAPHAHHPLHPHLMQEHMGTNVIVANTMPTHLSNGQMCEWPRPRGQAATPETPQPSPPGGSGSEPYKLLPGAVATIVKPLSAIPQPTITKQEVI
CSN deneddyl inh: inhibitors of human CSN-mediated cullin deneddylation. inhibition, % at 12.5 µM. Q92905. hit rate 0.38% among 360,000. AID 651999. Purified CSN, SCF-Nedd8-OG deneddylation, fluorescence polarization;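 active means pattern-corrected inhibition above about 35%, with an unprinted fluorescence ratio check between 0.5 and 1.5, limit read from the data, passing the limit was not always enough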
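test system = HEK293T-derived human Csn5 enzyme | amount = 0.24 nM Csn5 enzyme, final concentration | medium = Tris/NaCl/DTT buffer, pH 7.5 | schedule = 90 min reaction at room temperature | signal = FP | evaluation = inhibition of Csn5 cleavage, % | compound dosing = single dose of 12.5 µM compound with 0.25% DMSO | probe or stimulus = 10 nM SCFSkp2-Nedd8OG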
Rpn11 inh: Rpn11 (human) deubiquitinase inhibition | human 26S proteasome, Ub4-pepOG fluorescence polarization; 20S core pre-blocked with epoxomicin | inhibition, % at 20 µM | hit rate 0.59% among 360,000 | AID 588493;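 active means inhibition at 20 µM, scaled to each plate's controls, above about 33%, limit read from the data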
PP1 inh: counter-screen for PP5 inhibitors: inhibitors of human PP1-alpha; P62136; purified PP1alpha, OMFP fluorescence; inhibition, % at 6.7 µM; hit rate 0.9% among 320,000; AID 2235;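 active means inhibition above the mean inhibition of all tested compounds plus 3 SD, computed separately for each screening campaign, cut at about 15% in these data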
NadD inh: blocks S. aureus nicotinate mononucleotide adenylyltransferase; purified NadD enzyme, colorimetric absorbance read-out; inhibition, % at 20 µM; hit rate 0.78% among 360,000; in the data active means inhibition above about 26%
Large screens that a line does not name were inactive.

Cc1cc2c(cc1S(=O)(=O)N(C)Cc1ccccc1)OCC(=O)N2	none
Cc1cc(-c2csc(NC(=O)C3=COCCO3)n2)c(C)n1C	none
Cc1ccc(Cn2ncc3c(N4CCN(C)CC4)ncnc32)cc1	none
COc1cc(C(C)=O)ccc1OCC(O)CN1CCN(c2c(C)cccc2C)CC1 (centres undefined)	HNF4A DNA FP 45
CC1=NN(c2ccccc2)C(=O)/C1=C/N(C)C	none
O=c1c2c([N+](=O)[O-])cc([N+](=O)[O-])cc2sn1-c1ccc(Br)cc1	NadD inh 30.0
Cc1cccc(NC(=O)CCc2ccc(N3C(N)=NC(N)=NC3(C)C)cc2)c1	none (no result: TPT1 inh, PP1 inh)
c1ccc2c(c1)ncn2CCCCOc1ccc2c(c1)CCC2	PP1 inh 16
O=C(Nc1ccc(Cl)cc1)c1nc[nH]c1C(=O)Nc1ccccc1F	none (no result: TPT1 inh, PP1 inh)
CCC1CCCCN1S(=O)(=O)c1ccc(C(=O)Nc2nnc(C3=COCCO3)o2)cc1 (centres undefined)	PP1 inh 16.7
C=CCN1C(=O)/C(=C/c2ccc(OC(C)=O)c(OCC)c2[N+](=O)[O-])SC1=S	Rpn11 inh 79 (no result: TPT1 inh, PP1 inh)
COc1cc(/C=C2\C(=N)N3N=C(N4CCOCC4)SC3=NC2=O)ccc1OC(=O)c1ccccc1	NadD inh 37.2
Cc1nn(-c2ccccn2)c2c1C(c1c(F)cccc1Cl)C1=C(N2)c2ccccc2C1=O (centres undefined)	PP1 inh 16.6 (no result: HNF4A DNA FP, CSN deneddyl inh, Rpn11 inh, NadD inh)
O=C(CN1C(=O)NC2(CCCCCC2)C1=O)NCc1ccc(Cl)cc1	none (no result: TPT1 inh, PP1 inh)
CCCOc1ccc(C2=NNC(=O)CC2)cc1	none
Cc1[nH]c2c(C)cccc2c1CCNC(=O)c1ccc2c(c1[N+](=O)[O-])C(=O)c1ccccc1C2=O	NadD inh 35
O=C(N/N=C/c1cc([N+](=O)[O-])ccc1O)c1ccc(COc2ccc3c(c2)CCC3)o1	NadD inh 52.0 (no result: TPT1 inh, PP1 inh)
COc1ccc(O[C@H]2C=C[C@@H](c3ccccc3)O[C@@H]2CO/N=C(\C)CCN2CCc3nc(-c4ccccc4)c(-c4ccccc4)cc3C2)cc1	PP1 inh 19.4 (no result: HNF4A DNA FP, CSN deneddyl inh, Rpn11 inh, NadD inh)
CCN(CC)C(=O)CSc1nnc(-c2ccco2)o1	none
C[C@H](CO)N1C[C@H](C)[C@@H](CN(C)S(=O)(=O)c2ccccc2F)Oc2ncc(C#Cc3cccnc3)cc2C1=O	none (no result: TPT1 inh, PP1 inh)
Cc1nnsc1C(=O)N/N=C/c1ccccc1	none
COc1ccc(C2C(C#N)=C(N)N(N(C)C)C3=C2C(=O)CC(C)(C)C3)cc1 (centres undefined)	none
COc1ccc(CNC(=O)CN2C(=O)COc3ccc(S(=O)(=O)N4CCC(C)CC4)cc32)cc1	none
Cc1ccc(-c2nc3s/c(=C\c4ccco4)c(=O)n3n2)cc1	CSN deneddyl inh 38
Nc1nc(=S)c2[nH]cnc2[nH]1	none
Cc1c(S(=O)(=O)N2CCCCC2)c(=O)n(C)c(=O)n1C	CSN deneddyl inh 64
O=C(Nc1ccc(Cl)c([N+](=O)[O-])c1)c1ccc(NCCCN2CCOCC2)c([N+](=O)[O-])c1	Rpn11 inh 53.8
CCc1nc2c(OCc3ccccc3C(=O)OC)cccn2c1N(C)C(=O)CC(C)C	none (no result: TPT1 inh, PP1 inh)
O=c1cc(O)c2c(=O)n(-c3ccccc3)c3c(c2o1)CCCCCC3	PP1 inh 17
Oc1ccc2ccccc2c1/C=N/Nc1nnc(-c2ncc[nH]2)c2ccccc12	NadD inh 50.8
CCc1nnc(NC(=O)C2Cc3ccccc3CN2S(=O)(=O)c2c(C)c(C)cc(C)c2C)s1 (centres undefined)	PP1 inh 16.8
O=Cc1ccc(N2N=C(c3ccccc3)CC2c2ccccc2)cc1 (centres undefined)	none
CSc1ccccc1NC(=O)c1cc(-c2cccnc2)nc2ccc(Br)cc12	PP1 inh 17
CCOc1ccccc1N(CC)C(=O)c1nn(C)c2c1CSc1ccccc1-2	none
CC(C)O/C(=N/S(=O)(=O)c1ccc(Cl)cc1)c1ccccc1	none (no result: TPT1 inh, PP1 inh)
CC(=O)c1cccc(NC(=O)C2CCN(C(=O)c3cccs3)CC2)c1	none
Cc1cccc(C)c1NC(=O)C(c1ccnc2ccccc12)n1c(=O)c(-c2ccco2)nc2ccccc21 (centres undefined)	HNF4A DNA FP 44.0 (no result: TPT1 inh, Rpn11 inh, PP1 inh, NadD inh)
CCOC1=C2CN(S(=O)(=O)c3ccc(C)cc3)[C@H](c3ccccc3)C[C@@H]2N(S(=O)(=O)c2ccccc2C)[C@H](c2ccccc2)C1	none (no result: TPT1 inh, PP1 inh)
CC1CCCN(S(=O)(=O)c2ccc(C(=O)Nc3ccccc3-c3nc4ccccc4[nH]3)cc2)C1 (centres undefined)	none
O=C1NC(=O)/C(=C/c2ccc(N3CCOCC3)o2)N1	none
COc1ccc(NS(=O)(=O)c2cc3c4c(c2)CCN4C(=O)CC3)cc1OC	none
COc1ccc(Cn2c(-c3ccc(C)cc3)nc3c(c(=O)c4ccccc4n3C)c2=O)cc1	CSN deneddyl inh 44.5
Cc1cc(C(=O)COC(=O)c2cc(O)c3ccccc3c2O)c(C)n1CC1CCCO1 (centres undefined)	NadD inh 36 (no result: TPT1 inh, PP1 inh)
Cc1cc(NC(=O)CSc2nc3cc(Cl)ccc3s2)no1	none
COc1ccc(C2=NN(c3ccccc3)C(=O)/C2=C\c2ccc(O)c(OC)c2)cc1	none
Cc1nc(C)c(C(=O)OCC(=O)NCCc2ccc(F)cc2)s1	none (no result: TPT1 inh, PP1 inh)
O=C1c2cc(Cl)ccc2OC2(CCNCC2)C12CC(c1ccc(Cl)cc1)=NO2 (centres undefined)	CSN deneddyl inh 68.4
COC(=O)[C@H]1[C@H]2C[C@H]3c4[nH]c5ccccc5c4CCN3C[C@H]2CC[C@@H]1O	none
COc1ccc(/C=C2\SC(=O)N(CCNC(=O)C3CCN(S(=O)(=O)c4cccs4)CC3)C2=O)cc1	HNF4A DNA FP 31.0
C=CCn1c(O)c2ccc(C(=O)N=NC(=O)COc3ccccc3F)cc2c1O	none
O=C1CC(=C(c2ccccc2)c2ccccc2)C(=O)N1CCCN1CCN(c2cccc(Cl)c2)CC1	PP1 inh 17
Cc1ccc2nc(Nc3nc(-c4ccccc4)cc(=O)[nH]3)nc(C)c2c1	none
CCC1CCCCN1S(=O)(=O)c1ccc(C(=O)Nc2nnc(-c3ccccc3Cl)o2)cc1 (centres undefined)	NadD inh 42.5
CCCCCCCCN1C(=O)[C@H](CC(=O)NCCCN2CCCC2=O)C[C@@]2(C(=O)OC)CCCCC=C12	CSN deneddyl inh 48 (no result: TPT1 inh, Rpn11 inh, PP1 inh)
